Source: ChEMBL document CHEMBL1146556, “Acetophenone derivatives from Acronychia pedunculata” (J Nat Prod, 2003)
pIC50: −log10 of the molar value.

What was measured:
[1] = test system: Radical scavenging activity; assay: Antioxidant activity assessed as DPPH radical scavenging activity at 500 uM after 30 mins; assay type: functional
Summary of the method: (§1)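 Radical scavenging was read as percent inhibition after a 30 min incubation.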

[2] = target: T1, Tyrosinase (Homo sapiens) (UniProt P14679); assay: Inhibition of tyrosinase at 500 uM
T1 sequence (whole entry): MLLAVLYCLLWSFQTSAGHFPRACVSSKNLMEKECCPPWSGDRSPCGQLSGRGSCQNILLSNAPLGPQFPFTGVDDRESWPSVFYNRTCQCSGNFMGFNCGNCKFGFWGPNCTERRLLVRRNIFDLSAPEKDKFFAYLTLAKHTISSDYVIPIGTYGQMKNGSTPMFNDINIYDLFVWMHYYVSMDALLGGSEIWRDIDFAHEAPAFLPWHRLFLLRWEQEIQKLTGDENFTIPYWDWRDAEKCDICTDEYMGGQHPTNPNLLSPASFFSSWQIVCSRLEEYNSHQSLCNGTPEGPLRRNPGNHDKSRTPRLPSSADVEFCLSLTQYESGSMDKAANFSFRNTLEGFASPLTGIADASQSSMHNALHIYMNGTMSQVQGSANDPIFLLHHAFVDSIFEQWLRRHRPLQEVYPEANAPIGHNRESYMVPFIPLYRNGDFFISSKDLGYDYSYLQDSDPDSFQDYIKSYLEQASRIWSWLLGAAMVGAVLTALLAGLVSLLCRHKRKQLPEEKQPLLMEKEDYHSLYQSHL

Tyrosinase = target: T2, Tyrosinase (Homo sapiens, UniProt P14679); assay: Inhibition of tyrosinase
T2 sequence (P14679 whole entry): T1 sequence (whole entry)

[3] = test system: Radical scavenging activity; assay: Antioxidant activity assessed as DPPH radical scavenging activity after 30 mins; assay type: functional; summary of the method: as §1

Molecule | inhibition [1] [%] | inhibition [2] [%] | pIC50 (Tyrosinase) | pIC50 [3]
COc1c(CC=C(C)C)c2c(c(O)c1C(C)=O)C=CC(C)(C)O2 | 2.9 | 2.5 |  | 
COc1c(CC=C(C)C)c(O)c(C(=O)CC(C)C)c(O)c1C(C)=O | 8.3 | 16.8 |  | 
COc1c(CC=C(C)C)c(O)c([C@H](CC(C)C)c2c(O)c(CC=C(C)C)c(O)c(C(C)=O)c2O)c(O)c1C(C)=O [ACROVESTONE] |  |  | 3.48 | 3.31
COc1c(CC=C(C)C)c2c(c(O)c1C(C)=O)C[C@H](C(C)(C)O)O2 | 5.3 | 6.5 |  | 
C=C(C)C(O)Cc1c(O)cc(O)c(C(C)=O)c1OC (stereo not drawn) | 10.3 | 8.1 |  | 
VITAMIN E |  |  |  | 5.08
COc1c(CC=C(C)C)c(O)c(C=O)c(O)c1C(C)=O | 3.1 | 11.8 |  | 
